# Test results as given in ChEMBL document CHEMBL1155597, “Activity of extracts and isolated naphthoquinones from Kigelia pinnata against Plasmodium falciparum” (J Nat Prod, 2000).
# Experiments:
# Plasmodium falciparum [1] = experiment: Antimalarial activity after 48 hrs against chloroquine-resistant Plasmodium falciparum K1 by LDH reporter assay; type: functional, organism-based; conditions: K1, 48 h
# Method in brief: (§1)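 Asexual cultures kept in 5% A+ human red cells in RPMI 1640 with HEPES, glucose, NaHCO3, hypoxanthine, gentamycin and 10% A+ human serum under 1% O2/3% CO2/96% N2 at 37 °C. Ring-stage blood (1% parasitemia, 2% hematocrit) exposed 48 h to compounds at 50 µg/mL to 1.63 ng/mL final (2-fold). Modified LDH read-out: Malstat, then NBT/phenazine ethosulfate, absorbance at 650 nm. Tested twice in triplicate; IC50 ± SD.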
# [2] = Selectivity ratio of ED50 for KB cells to IC50 for Plasmodium falciparum K1; type: ADME, cell-based; conditions: human, KB cells (cytotoxicity) versus Plasmodium falciparum K1
# Method in brief: (§2)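 Ratio of KB ED50 to P. falciparum IC50. KB ED50 comes from the 48 h MTT assay. Parasite IC50 comes from a 48 h modified lactate dehydrogenase assay on ring-stage cultures (1% parasitemia, 2% hematocrit, A+ human RBC), 37 °C, 1% O2/3% CO2/96% N2. Compounds tested at 50 μg/mL to 1.63 ng/mL in 2-fold dilutions, twice in triplicate, with NBT/PES read at 650 nm.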
# [3] = Selectivity ratio of ED50 for KB cells to IC50 for Plasmodium falciparum T9-96; type: ADME, cell-based; conditions: human, KB cells (cytotoxicity) versus Plasmodium falciparum T9-96; method in brief: as §2
# KB = experiment: Cytotoxicity against human KB cells after 48 hrs by MTT assay; type: functional; conditions: read-out: ED50 (the source's name)
# Method in brief: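 KB human oral epidermal carcinoma cells in DMEM glutamax-1 + 10% HIFCS, 37 °C, 5% CO2. Log-phase cells seeded at 25 000/well and left 24 h to attach. Compounds added from DMSO (≤0.5% final), 200 to 0.064 μg/mL in 5-fold series, triplicate. After 48 h, MTT added for 4 h, formazan dissolved in DMSO, A540 blank-subtracted. Growth expressed as % of untreated control.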
# Plasmodium falciparum [4] = experiment: Antimalarial activity after 48 hrs against chloroquine-sensitive Plasmodium falciparum T9-96 by LDH reporter assay; type: functional, organism-based; conditions: T9-96, 48 h; method in brief: as §1
SMILES,IC50 (Plasmodium falciparum [1]) [µM],selectivity ratio [2],selectivity ratio [3],EC50 (KB) [µM],IC50 (Plasmodium falciparum [4]) [µM]
CC(O)c1cc2c(o1)C(=O)c1ccccc1C2=O (stereo unspecified),0.627,6.18,5.4,3.9,0.718
CCN(CC)CCCC(C)Nc1ccnc2cc(Cl)ccc12 (stereo unspecified) [CHLOROQUINE PHOSPHATE],–,–,–,43.9,–
CC1=C2C=C3C(=O)c4cc(O)ccc4C(=O)C3(O)C(C)=C2CC1 (stereo unspecified) [ISOKIGELINOL],15.2,12.7,14,167,11.9
C[C@]12CC[C@@H]3[C@H]1C=C1C(=O)c4cc(O)ccc4C(=O)[C@@]1(O2)[C@]3(C)C=O [ISOPINNATAL],0.763,19.4,9.54,14.8,1.55
CC1=C2C=C3C(=O)c4ccc(O)cc4C(=O)C3(O)C(C)=C2CC1 (stereo unspecified) [KIGELINOL],16.7,8.88,9.74,148,15.2
